Compound activity deposited in PubChem by The Scripps Research Institute Molecular Screening Center.
PfM18AAP inh – blocks P. falciparum M18 aspartyl aminopeptidase | inhibition, % at 7.35 µM | recombinant PfM18AAP, H-Glu-NHMec fluorogenic cleavage | 1.2% of 290,000 active;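 active = inhibition above the campaign mean inhibition over all tested compounds plus 3 SD, cut at about 28% in these data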;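 also: 0% = plate median of test compound wells and 100% = 2 mM ZnCl2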
IMP-1 inh-1 – inhibitors of Pseudomonas aeruginosa IMP-1 metallo-beta-lactamase | inhibition, % at 5.6 µM | AID 1556 | purified IMP-1, nitrocefin hydrolysis, epi-absorbance fluorescence | 0.45% of 290,000 active;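 active = inhibition above the mean plus 3 SD of all compounds in the same screening run, cut at about 4.5% in these data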;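 also: 0% = IMP-1 with DMSO and 100% = DMSO wells lacking enzyme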
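assay system = purified recombinant IMP-1 metallo-beta-lactamase enzyme | schedule = 15 min preincubation plus 25 min reaction at 25 °C | signal = Epi-absorbance fluorescence, 480 nm excitation, 530 nm emission | read-out basis = percent inhibition from optical density relative to buffer-blank wells | controls = IMP-1 with DMSO as 0%, enzyme-free DMSO as 100%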
VIM-2 inh – inhibitors of Pseudomonas aeruginosa VIM-2 metallo-beta-lactamase | purified VIM-2, nitrocefin hydrolysis, epi-absorbance fluorescence | inhibition, % at 5.6 µM | 0.89% of 290,000 active;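 active = inhibition above the mean of all tested compounds plus 3 SD, cutoff set per screening run, cut at about 7.5% in these data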;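 also: red hydrolysis product quenches plate fluorescence so inhibitors raise well fluorescence; 0% = enzyme with DMSO and 100% = DMSO without enzyme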
CTSL1 counter – blocks F. hepatica cathepsin L1 in PFM18AAP counter-screen; AID 1906; recombinant F. hepatica cathepsin L1, Z-Leu-Arg-MCA fluorescence; 0.49% of 300,000 active; inhibition, % at 5.96 µM;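 active = inhibition above the mean of all tested compounds plus 3 SD, set per screening campaign, cut at about 17% in these data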;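 also: 0% = plate median of test compound wells and 100% = 1 µM Z-Phe-Ala-diazomethylketone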
IMP-1 inh-2 – IMP-1 inhibition, counter-screen for VIM-2 inhibitors; shares compounds with VIM-2 inh; purified IMP-1, nitrocefin hydrolysis, epi-absorbance fluorescence; inhibition, % at 5.6 µM; 1,300 tested, under 10 active; call rule not given here;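 also: 0% = enzyme with vehicle and 100% = vehicle without enzyme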
VIM-2 FRET inh – counter-screen for VIM-2 inhibitors: epi-absorbance artifacts via FRET; shares compounds with VIM-2 inh; 23% of 1,300 active; purified VIM-2, CCF2 FRET substrate hydrolysis; inhibition, % at 5.6 µM; AID 1857;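 active = inhibition above the mean of all tested compounds plus 3 SD, cut at about 19% in these data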;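 also: 0% = VIM-2 plus DMSO and 100% = no enzyme wells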
TEM-1 counter – blocks E. coli TEM-1 beta-lactamase in VIM-2 selectivity screen | AID 1866 | shares compounds with VIM-2 inh | 3% of 1,300 active | inhibition, % at 5.6 µM | Purified TEM-1, nitrocefin hydrolysis, epi-absorbance fluorescence;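 active = inhibition above that campaign's mean inhibition plus 3 SD, cut at about 0.46% in these data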;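 also: 0% = TEM-1 with DMSO and 100% = TEM-1 with 100 µM potassium clavulanate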
Target sequence (P62593 whole entry, looked up): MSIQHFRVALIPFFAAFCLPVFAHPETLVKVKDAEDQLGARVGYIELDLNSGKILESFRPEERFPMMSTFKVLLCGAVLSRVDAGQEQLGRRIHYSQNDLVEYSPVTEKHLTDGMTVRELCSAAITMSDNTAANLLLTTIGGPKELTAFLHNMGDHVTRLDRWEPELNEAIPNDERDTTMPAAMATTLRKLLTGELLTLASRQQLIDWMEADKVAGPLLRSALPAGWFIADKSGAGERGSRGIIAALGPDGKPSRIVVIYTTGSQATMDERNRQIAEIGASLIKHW
VIM-2 confirm 2 – confirmation of P. aeruginosa VIM-2 metallo-beta-lactamase inhibitors. purified VIM-2, nitrocefin hydrolysis, epi-absorbance. 96% of 1,300 active. shares compounds with VIM-2 inh. inhibition, % at 5.6 µM;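 active = inhibition of the VIM-2 beta-lactamase enzyme above about 11% from the earlier first-round screen, limit read from the data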;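 also: 0% = VIM-2 with DMSO and 100% = buffer wells without enzyme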
Starred values were filed as active, the others as inactive; . = no result given. Most compounds without a hit are left out; they make up all but 2.7% or so of the library.

SMILES	PfM18AAP inh	IMP-1 inh-1	VIM-2 inh	CTSL1 counter	IMP-1 inh-2	VIM-2 FRET inh	TEM-1 counter	VIM-2 confirm 2
Cc1c(Cl)cccc1-c1ccc(/C=N/n2cnnc2)o1	23	0	32*	0	-4	-5	-7	53*
CC1(c2cccc(Br)c2)NC(=O)N(CC(=O)Nc2ccc(F)cc2)C1=O (configuration not stated)	-1	-2	0	-7	.	.	.	.
CCc1cc(=O)oc2cc(OC(C)C(=O)NCCCn3ccnc3)ccc12 (configuration not stated)	2	-1	0	0	.	.	.	.
COc1ccc2[nH]c(C(=O)O)c(CCN3C(=O)c4ccc(C(=O)O)cc4C3=O)c2c1	-13	-1	71*	7	-3	84*	-5	75*
CC1CCCN(c2c3c(nc4ccccc24)CCCC3)C1 (configuration not stated)	-5	0	13*	6	-3	2	-5	21*
CC(=O)Nc1ccc2c(CSc3nnc(N)s3)cc(=O)oc2c1	-12	2	21*	0	-4	10	-7	5
Clc1ccc(-c2nc3ccccn3c2CN2CCCCC2)cc1	-3	-3	-2	0	.	.	.	.
Cc1ccc(C(=O)c2ccccc2C(=O)OCC(=O)NCCc2ccc(Cl)cc2Cl)cc1	-2	-2	0	0	.	.	.	.
COc1ccccc1C(=O)Nc1nnc(SCC(=O)NC2CCCC2)s1	-8	-4	12*	8	-3	31*	-6	24*
CC(Oc1ccc2c3c(c(=O)oc2c1)CCCC3)C(=O)NCCCn1ccnc1 (configuration not stated)	1	-4	23*	3	-4	-6	-6	40*
CCn1cc(C(=O)NCCCN(C)C)c(=O)c2cc(F)c(N3CCN(C)CC3)cc21	-19	-7	21*	-1	-3	4	-5	36*
COc1ccc(NC2CCCN(C(=O)CCC(=O)c3ccc(F)cc3)C2)cc1 (configuration not stated)	10	-1	-2	-2	.	.	.	.
C=CCSc1nc2c(C(=O)OCC)nnn2c2ccccc12	3	-3	28*	.	-4	-4	-11	39*
O=C(COc1cc2oc(=O)c3c(c2cc1Cl)CCC3)NCc1ccncc1	-1	-3	28*	-2	-3	-4	-3	35*
Nc1cc(OC(=O)c2cccs2)nn1S(=O)(=O)c1ccccc1	-14	-2	-2	-36	.	.	.	.
O=C(CCN1C(=O)/C(=C/c2ccccc2F)SC1=S)NCCCn1ccnc1	8	-1	37*	3	-2	44*	-8	41*
Cc1ccn2c(C(=O)N/N=C/c3ccc(Cl)cc3)c(C)nc2c1	-10	-4	-1	.	.	.	.	.
COc1ccccc1OC(C)C(=O)Nc1ccccc1C(=O)NCc1cccnc1 (configuration not stated)	-4	1	-1	1	.	.	.	.
CC(Oc1cc2oc(=O)c3c(c2cc1Cl)CCC3)C(=O)NC1CC(C)(C)NC(C)(C)C1 (configuration not stated)	3	-5	25*	-3	-2	-4	-2	35*
CC(C)CNC(=O)c1ccc(COc2ccc(Cl)cc2Cl)o1	6	-1	-2	0	.	.	.	.
Clc1ccccc1-c1ccc(/C=N/n2cnnc2)o1	4	-4	21*	2	-3	-1	-6	42*
CCc1nnc(N/N=C/c2c(F)cccc2Cl)n1N	14	-3	-3	1	.	.	.	.
O=C1C(=O)N(O)C2CCCCC2N1O (configuration not stated)	-3	-3	13*	8	-4	47*	-7	24*
Cc1nnc2c3ccccc3c(-c3cccs3)nn12	-1	-2	28*	-1	-3	1	-5	40*
CCCCn1c2ccccc2c2nnc(SCCN3CCCCC3)nc21	5	-3	13*	.	-3	-6	-7	19*
SMILES	PfM18AAP inh	IMP-1 inh-1	VIM-2 inh	CTSL1 counter	IMP-1 inh-2	VIM-2 FRET inh	TEM-1 counter	VIM-2 confirm 2
CCc1nnc2c(N(C)C)nc3ccccc3n12	4	0	16*	2	-3	-2	-6	31*
Cc1cc(=O)oc2c(C)c(OC(C)C(=O)NCCCn3ccnc3)ccc12 (configuration not stated)	1	-3	16*	-2	-3	-4	-7	31*
Cc1cc(=S)c2ccccc2[nH]1	8	-2	60*	2	-3	2	-6	57*
CCc1ccc(N(C(=O)C(F)(F)F)C(C(=O)NC2CCCCC2)c2ccncc2)cc1 (configuration not stated)	0	-3	-4	-1	.	.	.	.
O=C(NC(=S)Nc1ccccc1N1CCCC1)c1ccco1	11	-2	12*	21*	-3	36*	-7	19*
CCN(CC)C(=O)c1cc2c(=O)n3cccc(C)c3nc2n1C	1	-2	3	3	.	.	.	.
COc1cc2ncnc(NCCCN3CCOCC3)c2cc1OC	4	1	3	-2	.	.	.	.
Cc1ccc2nc3c(c(Nc4ccc5c(c4)OCCO5)c2c1)CCC3	12	-3	16*	0	-4	-2	-7	30*
CCC(C)NC(=O)c1cnn2c1NC(c1ccc3c(c1)OCO3)CC2C(F)(F)F (configuration not stated)	-2	-2	-2	5	.	.	.	.
Cc1ccc(NC(=O)c2cc(-c3cccs3)on2)cc1	-8	1	-1	-1	.	.	.	.
Cc1ccc(NC(=O)CCN2C(=O)c3cccc([N+](=O)[O-])c3C2=O)c(Br)c1	-1	2	0	-2	.	.	.	.
CCc1ccc(C2CC(=O)N3CN(c4ccccc4)CSC3=C2C#N)cc1 (configuration not stated)	24	-2	-4	1	.	.	.	.
Cc1ccc(C2=NN(C(=O)C3CCCO3)C(c3ccco3)C2)cc1 (configuration not stated)	7	-2	14*	-4	-3	27*	-6	17*
CN(C)CCN1CCc2ccccc21	-1	-6	23*	1	-3	-4	-6	11*
O=C(Nc1ccccc1)c1ccccc1CCc1ccccc1	0	0	0	-2	.	.	.	.
Cc1cc(C)c(S(=O)(=O)c2ccccc2)c(N2CCOCC2)n1	3	-1	-1	1	.	.	.	.
COc1cc(/C=N/NC(=O)Cc2ccc(Br)cc2)cc(OC)c1O	5	0	1	2	.	.	.	.
O=C(Nc1ccccc1C(F)(F)F)c1cnccn1	2	-4	-2	-5	.	.	.	.
